# Calls of active or inactive are those of the source. No cut-off for these calls is given here.
# How the values were obtained:
# Adenosine receptor A2a [1] = target: T1, Adenosine receptor A2a (Homo sapiens, UniProt P29274); assay: Displacement of [3H]ZM241385 from human recombinant adenosine A2A receptor expressed in HEK293 cells after 1 hr by competitive binding assay; format: cell-based
# Procedure, shortened: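 HEK293 membranes expressing human A2A receptor pretreated with 2 IU/mL adenosine deaminase, 30 min at 37 °C. Competition with [3H]ZM241385 at its Kd (2 nM) using 5–10 µg protein and test compound 0.01–10,000 nM, 1 h at 4 °C in 50 mM Tris-HCl pH 7.4, 10 mM MgCl2. Nonspecific binding with 10 µM unlabeled ZM241385. Ki via Cheng–Prusoff; four experiments in triplicate.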
# Adenosine receptor A1 = target: T2, Adenosine receptor A1 (Homo sapiens, UniProt P30542); assay: Displacement of [3H]DPCPX from human recombinant adenosine A1 receptor expressed in CHO-K1 cells after 60 mins; format: cell-based
# T2 sequence (P30542 whole entry): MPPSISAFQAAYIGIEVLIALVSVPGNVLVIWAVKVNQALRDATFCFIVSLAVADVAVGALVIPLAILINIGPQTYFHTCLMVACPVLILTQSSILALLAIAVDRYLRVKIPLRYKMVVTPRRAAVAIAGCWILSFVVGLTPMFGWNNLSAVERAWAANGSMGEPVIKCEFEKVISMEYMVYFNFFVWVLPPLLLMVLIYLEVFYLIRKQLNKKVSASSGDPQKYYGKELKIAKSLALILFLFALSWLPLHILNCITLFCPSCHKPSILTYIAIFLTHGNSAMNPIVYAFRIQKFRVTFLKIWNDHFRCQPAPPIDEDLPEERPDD
# [2] = target: T3, Adenosine receptor A3 (Homo sapiens) (UniProt P0DMS8); assay: Binding affinity to human adenosine A3 receptor
# T3 sequence (whole entry): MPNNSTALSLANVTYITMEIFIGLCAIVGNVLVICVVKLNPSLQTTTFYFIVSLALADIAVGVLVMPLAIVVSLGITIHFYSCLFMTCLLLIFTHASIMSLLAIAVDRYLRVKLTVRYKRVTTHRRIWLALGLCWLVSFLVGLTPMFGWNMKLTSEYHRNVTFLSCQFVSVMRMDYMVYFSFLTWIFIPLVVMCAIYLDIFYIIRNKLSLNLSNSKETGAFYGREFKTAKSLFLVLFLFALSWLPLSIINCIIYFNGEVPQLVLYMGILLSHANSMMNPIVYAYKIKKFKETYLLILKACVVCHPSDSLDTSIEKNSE
# Adenosine receptor A2a [3] = target: T1, Adenosine receptor A2a; assay: Inhibition of human recombinant adenosine A2A receptor expressed in HEK293 cells at 10 uM; format: cell-based
# [4] = target: T3, Adenosine receptor A3 (Homo sapiens); assay: Inhibition of human adenosine A3 receptor at 10 uM
# [5] = target: T4, Adenosine receptor A1 (Homo sapiens) (UniProt P30542); assay: Inhibition of human recombinant adenosine A1 receptor expressed in CHO-K1 cells at 10 uM; format: cell-based
# T4 sequence (whole entry): T2 sequence (P30542 whole entry)
# Mus musculus [6] = assay: Induction of limbic movement in CD1 mouse at 20 to 200 mg/kg, po after 60 to 240 mins by Irwin test; format: functional, organism-based; conditions: Limbic system
# Procedure, shortened: (§1)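 Irwin test in CD-1 mice, 5–6 weeks old, 4 per group. Compounds suspended in 0.1% Tween 80 in 0.5% CMC and given orally at 20, 100 and 200 mg/kg in 10 mL/kg. Behaviour recorded by camera at 60 and 240 min after dosing; stereotypies scored: sniffing (limbic), licking and biting (striatal).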
# Mus musculus [7] = assay: Induction of striatal movement in CD1 mouse at 20 to 200 mg/kg, po after 60 to 240 mins by Irwin test; format: functional, organism-based; procedure, shortened: as §1
# Adenosine receptor A2a [8] = target: T1, Adenosine receptor A2a; assay: Antagonist activity at human adenosine A2A receptor expressed in HEK293 cells assessed as inhibition of NECA-induced cAMP accumulation incubated for 10 mins prior to NECA addition; format: functional, cell-based
# Procedure, shortened: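 HEK-293 cells stably expressing human A2A, plated 48 h ahead. They were pretreated 10 min at 37 °C with 0.5 mM Ro20-1724 and 2 IU/mL adenosine deaminase, then compound (10^-4 to 10^-10 M) for 10 min at 37 °C, then 100 nM NECA for 20 min. cAMP was extracted and measured by enzyme immunoassay. IC50 came from nonlinear regression of four independent experiments.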
# T1 sequence (P29274 whole entry): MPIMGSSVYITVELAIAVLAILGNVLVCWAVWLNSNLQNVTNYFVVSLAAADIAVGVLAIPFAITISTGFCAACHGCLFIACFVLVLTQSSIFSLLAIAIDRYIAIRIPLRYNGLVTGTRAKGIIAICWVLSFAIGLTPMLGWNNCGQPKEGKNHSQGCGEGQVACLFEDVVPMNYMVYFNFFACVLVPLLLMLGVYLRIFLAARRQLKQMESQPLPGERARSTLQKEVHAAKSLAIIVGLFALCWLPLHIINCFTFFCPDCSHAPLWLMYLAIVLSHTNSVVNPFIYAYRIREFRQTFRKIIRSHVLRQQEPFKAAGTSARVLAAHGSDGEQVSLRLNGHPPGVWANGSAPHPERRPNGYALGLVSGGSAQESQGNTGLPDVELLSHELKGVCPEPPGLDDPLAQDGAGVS
Ki (Adenosine receptor A1) [nM],Activity [2],inhibition (Adenosine receptor A2a [3]),inhibition [4] [%],inhibition [5],IC50 (Adenosine receptor A2a [8]) [nM],SMILES,Ki (Adenosine receptor A2a [1]) [nM],Activity (Mus musculus [6]),Activity (Mus musculus [7])
–,–,–,–,–,–,CCC(O)Cc1nc(N)c2nc(-n3nccn3)n(C)c2n1 (configuration not stated),64,–,–
53,–,–,–,–,–,C[C@H](O)CCc1nc(N)c2nc(-n3nccn3)n(C)c2n1,–,–,–
150,inactive,Active,47,Active,–,Cn1c(-n2nccn2)nc2c(N)nc(CCCCO)nc21,–,–,–
–,inactive,Active,56,Active,–,CC(=O)CCc1nc(N)c2nc(-n3nccn3)n(C)c2n1,–,Active,Active
160,inactive,Active,55,Active,–,CCCC(O)c1nc(N)c2nc(-n3nccn3)n(C)c2n1 (racemic),–,Active,Active
100,–,–,–,–,430,CCCCc1nc(N)c2nc(-n3nccn3)n(C)c2n1 [ST1535],–,–,–

SMILES,Ki (Adenosine receptor A1) [nM],Activity [2],inhibition (Adenosine receptor A2a [3]),inhibition [4] [%],inhibition [5],IC50 (Adenosine receptor A2a [8]) [nM],Ki (Adenosine receptor A2a [1]) [nM],Activity (Mus musculus [6]),Activity (Mus musculus [7])
C[C@@H](O)CCc1nc(N)c2nc(-n3nccn3)n(C)c2n1,34,–,–,–,–,–,7.5,–,–
CC(O)CCc1nc(N)c2nc(-n3nccn3)n(C)c2n1 (racemic),34,inactive,Active,61,Active,–,8.4,Active,Active

# From ChEMBL document CHEMBL2396554, “Synthesis and biological evaluation of metabolites of 2-n-butyl-9-methyl-8-[1,2,3]triazol-2-yl-9H-purin-6-ylamine (ST1535), a potent antagonist of the A2A adenosine receptor for the treatment of Parkinson's disease” (J Med Chem, 2013)
